How the values were obtained:
[1] = Antiplatelet activity against New Zealand white rabbit platelets assessed as inhibition of ADP-induced platelet aggregation at 50 ug/mL treated 2 mins before ADP challenge measured after 4 mins by turbidimetric analysis; assay type: functional; settings: Oryctolagus cuniculus
Method in brief: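 Washed platelets from ear-vein blood (acid-citrate dextrose), washed in Ca²⁺-free Tyrode's with BSA, heparin and apyrase, resuspended in Tyrode's with 1 mM Ca²⁺ at 2.5 × 10⁸/mL. Stirred at 900 rpm, preincubated 2 min at 37 °C with compound or vehicle (DMSO, final 0.5%), then challenged with 20 μM ADP. Maximal light-transmission rise within 4 min; inhibition computed versus vehicle.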

[2] = Antiplatelet activity against New Zealand white rabbit platelets assessed as inhibition of collagen-induced platelet aggregation at 50 ug/mL treated 2 mins before collagen challenge measured after 4 mins by turbidimetric analysis; assay type: functional; settings: Oryctolagus cuniculus
Method in brief: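 Rabbit washed platelets (EDTA-treated PRP, washed in Ca²⁺-free Tyrode's with BSA, heparin and apyrase at 37 °C for 20 min) were resuspended in 1 mM Ca²⁺ Tyrode's at 2.5 × 10⁸/mL. Compound or DMSO vehicle (final 0.5%) was added for 2 min at 37 °C with 900 rpm stirring before collagen. Read-out was peak transmission increase within 4 min, expressed as inhibition relative to vehicle.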

[3] = cells; settings: Oryctolagus cuniculus, New Zealand white, Platelet, read-out: INH
[4] = cells; settings: Oryctolagus cuniculus, New Zealand white, Platelet, read-out: INH; remark: listed apart in the source

Work on O=C(/C=C/c1ccncc1)c1ccc(O)c(CN2CCOCC2)c1 yielded an inhibition at 50 µg/mL [1] of 100% and an inhibition at 50 µg/mL [2] of 79.4%.

In the case of CC(C)Oc1ccc(C(=O)/C=C/c2cccs2)c(O)c1CN1CCOCC1, the inhibition at 50 µg/mL [1] is reported as 29% and the inhibition at 50 µg/mL [2] is reported as 3.2%.

Compound COc1ccc(/C=C/C(=O)c2cccnc2)c(CN2CCCCC2)c1O has an inhibition at 50 µg/mL [1] of 100% and an inhibition at 50 µg/mL [2] of 98.4%.

In the case of COc1cc(O)c(C(=O)/C=C/c2ccco2)cc1CN1CCOCC1, the inhibition at 50 µg/mL [1] is reported as 17.2% and the inhibition at 50 µg/mL [2] is reported as 19.7%.

Compound O=C(/C=C/c1ccco1)c1cccc(O)c1CN1CCOCC1 has an inhibition at 50 µg/mL [1] of 100% and an inhibition at 50 µg/mL [2] of 60.8%.

CCOc1cc(O)c(C(=O)/C=C/c2ccccn2)cc1CN1CCOCC1 showed an inhibition at 50 µg/mL [1] of 100% and an inhibition at 50 µg/mL [2] of 43%.

COc1cc(/C=C/C(=O)c2ccc(OCC=C(C)C)cc2O)cc(OC)c1 showed an inhibition at 50 µg/mL [1] of 20.7% and an inhibition at 50 µg/mL [2] of 8.7%.

Work on COc1cc(OC)c(OC)cc1/C=C/C(=O)c1ccc(OCC=C(C)C)cc1O yielded an inhibition at 50 µg/mL [1] of 15.7% and an inhibition at 50 µg/mL [2] of 4%.

For O=C(/C=C/c1ccccn1)c1ccc(CN2CCOCC2)c(O)c1, the inhibition at 50 µg/mL [1] was 100% and the inhibition at 50 µg/mL [2] was 98.4%.

Compound COc1cccc(/C=C/C(=O)c2ccc(OCC=C(C)C)cc2O)c1OC has an inhibition at 50 µg/mL [1] of 21.3% and an inhibition at 50 µg/mL [2] of 19.7%.

COc1cc(O)c(C(=O)/C=C/c2cccs2)cc1CN1CCOCC1 showed an inhibition at 50 µg/mL [1] of 26.4% and an inhibition at 50 µg/mL [2] of 11.1%.

With O=C(/C=C/c1cccs1)c1cccc(O)c1CN1CCOCC1 the inhibition at 50 µg/mL [1] was 100% and the inhibition at 50 µg/mL [2] was 83.5%.

With COc1ccc(/C=C/C(=O)c2cccs2)c(CN2CCCCC2)c1O the inhibition at 50 µg/mL [1] was 100% and the inhibition at 50 µg/mL [2] was 95.2%.

O=C(/C=C/c1cccs1)c1ccc(O)c(CN2CCOCC2)c1 showed an inhibition at 50 µg/mL [1] of 23.4% and an inhibition at 50 µg/mL [2] of 25%.

Compound COc1cc(O)c(C(=O)/C=C/c2ccccc2)cc1CN1CCOCC1 has an inhibition at 50 µg/mL [1] of 97.2% and an inhibition at 50 µg/mL [2] of 29.2%.

C=CCOc1ccc(C(=O)/C=C/c2ccccc2)c(O)c1 gave an inhibition at 50 µg/mL [1] of 25.6% and an inhibition at 50 µg/mL [2] of 6.3%.

Work on O=C(/C=C/c1ccccn1)c1cc(CN2CCOCC2)c(O)c(CN2CCOCC2)c1 yielded an inhibition at 50 µg/mL [1] of 100% and an inhibition at 50 µg/mL [2] of 78.6%.

C=CCOc1ccc(C(=O)/C=C/c2ccc3c(c2)OCO3)c(O)c1 gave an inhibition at 50 µg/mL [1] of 21.4% and an inhibition at 50 µg/mL [2] of 7.9%.

For COC(=O)[C@H](c1ccccc1Cl)N1CCc2sccc2C1 [CLOPIDOGREL], the inhibition at 9.6 µg/mL [3] was 85.2% and the inhibition at 9.6 µg/mL [4] was 3.5%.

CCOc1cc(O)c(C(=O)/C=C/c2ccco2)cc1CN1CCOCC1 gave an inhibition at 50 µg/mL [1] of 22.5% and an inhibition at 50 µg/mL [2] of 0%.

CC(C)Oc1cc(O)c(C(=O)/C=C/c2cccs2)cc1CN1CCOCC1 gave an inhibition at 50 µg/mL [1] of 23.4% and an inhibition at 50 µg/mL [2] of 0%.

In the case of C=CCOc1ccc(C(=O)/C=C/c2ccc(OC)c(OC)c2OC)c(O)c1, the inhibition at 50 µg/mL [1] is reported as 26.4% and the inhibition at 50 µg/mL [2] is reported as 14.9%.

Work on C=CCOc1ccc(C(=O)/C=C/c2cccc(OC)c2OC)c(O)c1 yielded an inhibition at 50 µg/mL [1] of 30.8% and an inhibition at 50 µg/mL [2] of 44.7%.

With COc1ccc(/C=C/C(=O)c2ccco2)c(CN2CCCCC2)c1O the inhibition at 50 µg/mL [1] was 100% and the inhibition at 50 µg/mL [2] was 93.7%.

For CC(C)=CCOc1ccc(C(=O)/C=C/c2ccc3c(c2)OCO3)c(O)c1, the inhibition at 50 µg/mL [1] was 20% and the inhibition at 50 µg/mL [2] was 17.3%.

Work on COc1ccc(/C=C/C(=O)c2ccc(OCC=C(C)C)cc2O)cc1OC yielded an inhibition at 50 µg/mL [1] of 24.3% and an inhibition at 50 µg/mL [2] of 10.3%.

COc1ccc(C(=O)/C=C/c2ccccn2)c(O)c1CN1CCOCC1 gave an inhibition at 50 µg/mL [1] of 100% and an inhibition at 50 µg/mL [2] of 93.7%.

With CC(C)=CCOc1ccc(C(=O)/C=C/c2sccc2C)c(O)c1CN1CCOCC1 the inhibition at 50 µg/mL [1] was 14.2% and the inhibition at 50 µg/mL [2] was 11.1%.

C=CCOc1ccc(C(=O)/C=C/c2ccc(OC)cc2)c(O)c1 showed an inhibition at 50 µg/mL [1] of 24.9% and an inhibition at 50 µg/mL [2] of 5.5%.

In the case of COc1ccc(/C=C/C(=O)c2ccc(OCC=C(C)C)cc2O)cc1, the inhibition at 50 µg/mL [1] is reported as 25.7% and the inhibition at 50 µg/mL [2] is reported as 17.3%.

Compound CCOc1cc(O)c(C(=O)/C=C/c2cccnc2)cc1CN1CCOCC1 has an inhibition at 50 µg/mL [1] of 100% and an inhibition at 50 µg/mL [2] of 46.9%.

COc1ccc(/C=C/C(=O)c2ccc(OCC=C(C)C)cc2O)cc1O showed an inhibition at 50 µg/mL [1] of 23% and an inhibition at 50 µg/mL [2] of 13.4%.

COc1cc(/C=C/C(=O)c2ccc(OCC=C(C)C)cc2O)cc(OC)c1OC gave an inhibition at 50 µg/mL [1] of 27.1% and an inhibition at 50 µg/mL [2] of 7.9%.

CCOc1cc(O)c(C(=O)/C=C/c2ccc(C)o2)cc1CN1CCOCC1 gave an inhibition at 50 µg/mL [1] of 16.5% and an inhibition at 50 µg/mL [2] of 0%.

In the case of O=C(/C=C/c1cccnc1)c1ccc(CN2CCOCC2)c(O)c1, the inhibition at 50 µg/mL [1] is reported as 100% and the inhibition at 50 µg/mL [2] is reported as 95.3%.

Work on O=C(/C=C/c1ccncc1)c1ccc(CN2CCOCC2)c(O)c1 yielded an inhibition at 50 µg/mL [1] of 100% and an inhibition at 50 µg/mL [2] of 100%.

C=CCOc1ccc(C(=O)/C=C/c2cc(OC)c(OC)cc2OC)c(O)c1 gave an inhibition at 50 µg/mL [1] of 21.6% and an inhibition at 50 µg/mL [2] of 0%.

In the case of Cc1ccc(/C=C/C(=O)c2ccc(O)c(CN3CCOCC3)c2)o1, the inhibition at 50 µg/mL [1] is reported as 12.8% and the inhibition at 50 µg/mL [2] is reported as 0%.

Work on O=C(/C=C/c1ccccc1)c1cccc(O)c1CN1CCOCC1 yielded an inhibition at 50 µg/mL [1] of 100% and an inhibition at 50 µg/mL [2] of 89.8%.

Cc1ccsc1/C=C/C(=O)c1cc(CN2CCOCC2)c(O)c(CN2CCOCC2)c1 gave an inhibition at 50 µg/mL [1] of 24.9% and an inhibition at 50 µg/mL [2] of 50%.

C=CCOc1ccc(C(=O)/C=C/c2cc(OC)ccc2OC)c(O)c1 showed an inhibition at 50 µg/mL [1] of 33.6% and an inhibition at 50 µg/mL [2] of 57.2%.

O=C(/C=C/c1ccccn1)c1ccc(O)c(CN2CCOCC2)c1 gave an inhibition at 50 µg/mL [1] of 99.3% and an inhibition at 50 µg/mL [2] of 63.5%.

CC(C)=CCOc1ccc(C(=O)/C=C/c2ccccc2)c(O)c1 [CORDOIN] showed an inhibition at 50 µg/mL [1] of 16.4% and an inhibition at 50 µg/mL [2] of 6.3%.

Compound COc1ccc(OC)c(/C=C/C(=O)c2ccc(OCC=C(C)C)cc2O)c1 has an inhibition at 50 µg/mL [1] of 22.8% and an inhibition at 50 µg/mL [2] of 14.9%.

For COc1ccc(/C=C/C(=O)c2ccc(OCC=C(C)C)cc2O)c(OC)c1, the inhibition at 50 µg/mL [1] was 42.7% and the inhibition at 50 µg/mL [2] was 39.2%.

CCOc1cc(O)c(C(=O)/C=C/c2ccccc2)cc1CN1CCOCC1 showed an inhibition at 50 µg/mL [1] of 39.3% and an inhibition at 50 µg/mL [2] of 2.3%.

For COc1ccc(/C=C/C(=O)c2ccc(C)cc2)c(CN2CCOCC2)c1O, the inhibition at 50 µg/mL [1] was 99.3% and the inhibition at 50 µg/mL [2] was 57.6%.

O=C(/C=C/c1cccnc1)c1ccc(O)c(CN2CCOCC2)c1 gave an inhibition at 50 µg/mL [1] of 100% and an inhibition at 50 µg/mL [2] of 56.4%.

With Cc1ccsc1/C=C/C(=O)c1cccc(O)c1CN1CCOCC1 the inhibition at 50 µg/mL [1] was 79.1% and the inhibition at 50 µg/mL [2] was 65.5%.

With O=C(/C=C/c1ccco1)c1ccc(O)c(CN2CCOCC2)c1 the inhibition at 50 µg/mL [1] was 18.4% and the inhibition at 50 µg/mL [2] was 4.7%.

With C=CCOc1ccc(C(=O)/C=C/c2ccc(OC)cc2OC)c(O)c1 the inhibition at 50 µg/mL [1] was 35.2% and the inhibition at 50 µg/mL [2] was 53.4%.

Cc1ccsc1/C=C/C(=O)c1ccc(O)c(CN2CCOCC2)c1 gave an inhibition at 50 µg/mL [1] of 21.4% and an inhibition at 50 µg/mL [2] of 12.5%.

In the case of COc1ccc(/C=C/C(=O)c2cc(CN3CCOCC3)c(OC)cc2O)cc1, the inhibition at 50 µg/mL [1] is reported as 36.7% and the inhibition at 50 µg/mL [2] is reported as 7.1%.

In the case of C=CCOc1ccc(C(=O)/C=C/c2cc(OC)cc(OC)c2)c(O)c1, the inhibition at 50 µg/mL [1] is reported as 30.8% and the inhibition at 50 µg/mL [2] is reported as 13.4%.

Work on C=CCOc1ccc(C(=O)/C=C/c2cc(OC)c(OC)c(OC)c2)c(O)c1 yielded an inhibition at 50 µg/mL [1] of 70.4% and an inhibition at 50 µg/mL [2] of 43.2%.

COc1ccc(/C=C/C(=O)c2cccc(C)c2)c(CN2CCOCC2)c1O gave an inhibition at 50 µg/mL [1] of 100% and an inhibition at 50 µg/mL [2] of 78%.

Work on O=C(/C=C/c1ccccn1)c1ccc(O)c(CN2CCOCC2)c1O yielded an inhibition at 50 µg/mL [1] of 100% and an inhibition at 50 µg/mL [2] of 12.5%.

Compound CCOc1cc(O)c(C(=O)/C=C/c2sccc2C)cc1CN1CCOCC1 has an inhibition at 50 µg/mL [1] of 32.3% and an inhibition at 50 µg/mL [2] of 0%.

COc1cc(O)c(C(=O)/C=C/c2cccnc2)cc1CN1CCOCC1 showed an inhibition at 50 µg/mL [1] of 100% and an inhibition at 50 µg/mL [2] of 96.1%.

O=C(/C=C/c1ccccn1)c1ccc(CN2CCOCC2)c(O)c1CN1CCOCC1 gave an inhibition at 50 µg/mL [1] of 100% and an inhibition at 50 µg/mL [2] of 100%.

With O=C(/C=C/c1ccccc1)c1ccc(O)c(CN2CCOCC2)c1 the inhibition at 50 µg/mL [1] was 34.2% and the inhibition at 50 µg/mL [2] was 20.3%.

COc1ccc(/C=C/C(=O)c2ccc(OCC=C(C)C)cc2O)c(OC)c1OC showed an inhibition at 50 µg/mL [1] of 21.4% and an inhibition at 50 µg/mL [2] of 12.6%.

Source: ChEMBL document CHEMBL1926630, “Structure-activity relationships of chalcone analogs as potential inhibitors of ADP- and collagen-induced platelet aggregation” (2011)
